pIC50: −log10 of the molar value. Calls of active or inactive are those of the source. The rule behind the calls is not given here. Peptide text beside a SMILES is read from it. * marks the point of attachment. Cbz = O=C(OCc1ccccc1)*
Experiments:
[1] = system: RAW264.7; assay: Antiinflammatory activity in mouse RAW264.7 cells assessed as inhibition of LPS-induced nitric oxide production at 10 uM after 24 hrs by Griess assay; assay type: functional; settings: RAW264.7, 24 h
Outline: (§1)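 RAW264.7 cells plated at 1.2 × 10^5/well in RPMI1640 and co-treated with compound and 1 μg/mL LPS for 24 h. Nitrite in medium read with Griess reagent (sulfanilamide/naphthylethylenediamine, phosphoric acid) after 15 min at 37 °C, absorbance 540 nm. […] Curcumin positive control.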

[2] = system: RAW264.7; assay: Antiinflammatory activity in mouse RAW264.7 cells assessed as inhibition of LPS-induced nitric oxide production after 24 hrs by Griess assay; assay type: functional, cell-based; settings: RAW264.7, 24 h; outline: as §1
[3] = target: T1, Tyrosine-protein phosphatase non-receptor type 1 (Homo sapiens) (UniProt P18031); assay: Inhibition of recombinant human PTP1B assessed as hydrolysis of p-nitrophenyl phosphate at 25 uM after 30 mins relative to control
T1 sequence (whole entry): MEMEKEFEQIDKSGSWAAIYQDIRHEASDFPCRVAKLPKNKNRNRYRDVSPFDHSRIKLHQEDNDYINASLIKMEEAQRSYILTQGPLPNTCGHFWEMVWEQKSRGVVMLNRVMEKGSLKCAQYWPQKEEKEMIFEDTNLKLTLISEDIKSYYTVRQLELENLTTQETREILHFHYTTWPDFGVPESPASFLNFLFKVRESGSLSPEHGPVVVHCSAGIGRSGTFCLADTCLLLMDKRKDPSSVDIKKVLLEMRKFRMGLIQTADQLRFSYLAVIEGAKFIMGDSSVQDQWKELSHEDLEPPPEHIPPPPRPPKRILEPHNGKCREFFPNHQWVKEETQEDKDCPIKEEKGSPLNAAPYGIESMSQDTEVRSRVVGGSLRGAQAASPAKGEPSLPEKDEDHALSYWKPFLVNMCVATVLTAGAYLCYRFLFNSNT

[4] = system: SW480; assay: Inhibition of NFkappaB transcription in human SW480 cells at 10 uM by luciferase reporter gene assay; assay type: cell-based
Outline: (§2)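 SW480 cells (RPMI1640) stably transfected with an NF-κB luciferase reporter. […] MG132 positive control.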

[5] = system: SW480; assay: (§3) Inhibition of NFkappaB transcription in human SW480 cells at by luciferase reporter gene assay; assay type: cell-based; outline: as §2
[6] = as §3; assay type: cell-based; outline: as §2
[7] = target: T2, Tyrosinase (Homo sapiens, UniProt P14679); assay: Inhibition of tyrosinase (unknown origin) using L-tyrosine as substrate assessed as oxidation of L-tyrosine after 15 mins
T2 sequence (P14679 whole entry): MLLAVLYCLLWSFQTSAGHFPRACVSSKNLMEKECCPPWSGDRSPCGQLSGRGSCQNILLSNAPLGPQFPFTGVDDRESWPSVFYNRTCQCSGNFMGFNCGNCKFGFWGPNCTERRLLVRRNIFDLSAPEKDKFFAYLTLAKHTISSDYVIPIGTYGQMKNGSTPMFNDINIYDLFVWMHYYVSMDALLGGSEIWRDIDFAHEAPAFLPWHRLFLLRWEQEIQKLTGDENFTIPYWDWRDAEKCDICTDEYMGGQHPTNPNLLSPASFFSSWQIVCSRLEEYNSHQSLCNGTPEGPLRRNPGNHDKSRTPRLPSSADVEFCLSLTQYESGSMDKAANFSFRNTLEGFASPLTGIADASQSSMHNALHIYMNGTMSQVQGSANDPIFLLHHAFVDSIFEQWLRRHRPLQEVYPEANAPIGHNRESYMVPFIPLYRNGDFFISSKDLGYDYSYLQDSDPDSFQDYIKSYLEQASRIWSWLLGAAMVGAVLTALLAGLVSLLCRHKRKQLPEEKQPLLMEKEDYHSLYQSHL
Outline: (§4)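 Tyrosinase at 333 U/mL (stock) in 45 mM sodium phosphate, pH 6.6, with 2 mM L-tyrosine (stock). Incubated 37 °C for 15 min; oxidation read at 492 nm. Screened at 20 μM; dose-response for IC50. Glyasperin C positive control.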

[8] = target: T3, Tyrosinase (Homo sapiens) (UniProt P14679); assay: Inhibition of tyrosinase (unknown origin) using L-tyrosine as substrate assessed as oxidation of L-tyrosine at 20 uM after 15 mins; outline: as §4
T3 sequence (whole entry): T2 sequence (P14679 whole entry)

[9] = target: T4, Acetylcholinesterase (Homo sapiens, UniProt P22303); assay: Inhibition AChE (unknown origin) using ATCI as substrate assessed as hydrolysis of ATCI after 10 mins measured every 1 min for 10 times
T4 sequence (P22303 whole entry): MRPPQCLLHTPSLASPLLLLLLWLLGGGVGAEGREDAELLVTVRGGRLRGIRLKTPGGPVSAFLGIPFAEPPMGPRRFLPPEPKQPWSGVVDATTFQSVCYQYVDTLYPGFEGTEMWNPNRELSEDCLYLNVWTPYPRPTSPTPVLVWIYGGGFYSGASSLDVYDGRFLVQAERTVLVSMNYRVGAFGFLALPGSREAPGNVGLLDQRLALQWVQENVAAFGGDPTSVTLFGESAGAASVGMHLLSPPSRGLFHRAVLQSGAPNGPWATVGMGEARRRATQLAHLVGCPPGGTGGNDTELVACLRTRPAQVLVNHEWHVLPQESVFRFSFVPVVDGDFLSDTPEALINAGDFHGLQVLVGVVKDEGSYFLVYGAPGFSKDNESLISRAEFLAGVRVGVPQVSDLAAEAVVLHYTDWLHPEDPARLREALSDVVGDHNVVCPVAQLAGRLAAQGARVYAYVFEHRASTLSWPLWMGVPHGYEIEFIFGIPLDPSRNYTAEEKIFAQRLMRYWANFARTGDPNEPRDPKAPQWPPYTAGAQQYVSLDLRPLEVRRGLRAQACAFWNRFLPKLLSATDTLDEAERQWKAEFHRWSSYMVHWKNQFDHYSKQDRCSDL

[10] = target: T4, Acetylcholinesterase; assay: Inhibition AChE (unknown origin) using ATCI as substrate assessed as hydrolysis of ATCI at 25 uM measured every 1 min for 10 times
Outline: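 Commercial AChE (added as 0.025 U/mL solution) in Tris-HCl (30 mM, pH 8.0) with DTNB (added as 0.26 mM) and ATCI substrate (added as 0.2 mM); 200 μL mixture at room temperature. Thiocholine release read at 405 nm every min, 10 reads; linear slope taken as rate. Screening at 25 μM; galanthamine positive control.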

[11] = system: HepG2; assay: Cytotoxicity against human HepG2 cells assessed as reduction in cell viability after 24 hrs by MTS assay; assay type: functional, cell-based; settings: HepG2, 24 h
Outline: (§5)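 Cells seeded at 5 × 10^3/well and cultured overnight, then exposed to compounds for 24 h. Viability read by MTS. Media: SW480 in RPMI1640, A549 in DMEM, MCF7 in MEM. […] Irinotecan positive control.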

[12] = system: SW480; assay: Cytotoxicity against human SW480 cells assessed as reduction in cell viability after 24 hrs by MTS assay; assay type: functional, cell-based; settings: SW480, 24 h; outline: as §5
[13] = system: A549; assay: Cytotoxicity against human A549 cells assessed as reduction in cell viability after 24 hrs by MTS assay; assay type: functional, cell-based; settings: A549, 24 h; outline: as §5
[14] = system: MDCK; assay: Cytotoxicity against MDCK cells after 36 hrs; assay type: cell-based, Canis lupus familiaris; settings: dog
[15] = system: MCF7; assay: Cytotoxicity against human MCF7 cells assessed as reduction in cell viability after 24 hrs by MTS assay; assay type: functional, cell-based; settings: MCF7, 24 h; outline: as §5
[16] = target: T5, Nuclear factor erythroid 2-related factor 2 (Homo sapiens) (UniProt Q16236); assay: Activation of NRF2 transcription in human HepG2C8 cells at 10 uM after 6 hrs by luciferase reporter gene assay relative to control; assay type: cell-based
T5 sequence (whole entry): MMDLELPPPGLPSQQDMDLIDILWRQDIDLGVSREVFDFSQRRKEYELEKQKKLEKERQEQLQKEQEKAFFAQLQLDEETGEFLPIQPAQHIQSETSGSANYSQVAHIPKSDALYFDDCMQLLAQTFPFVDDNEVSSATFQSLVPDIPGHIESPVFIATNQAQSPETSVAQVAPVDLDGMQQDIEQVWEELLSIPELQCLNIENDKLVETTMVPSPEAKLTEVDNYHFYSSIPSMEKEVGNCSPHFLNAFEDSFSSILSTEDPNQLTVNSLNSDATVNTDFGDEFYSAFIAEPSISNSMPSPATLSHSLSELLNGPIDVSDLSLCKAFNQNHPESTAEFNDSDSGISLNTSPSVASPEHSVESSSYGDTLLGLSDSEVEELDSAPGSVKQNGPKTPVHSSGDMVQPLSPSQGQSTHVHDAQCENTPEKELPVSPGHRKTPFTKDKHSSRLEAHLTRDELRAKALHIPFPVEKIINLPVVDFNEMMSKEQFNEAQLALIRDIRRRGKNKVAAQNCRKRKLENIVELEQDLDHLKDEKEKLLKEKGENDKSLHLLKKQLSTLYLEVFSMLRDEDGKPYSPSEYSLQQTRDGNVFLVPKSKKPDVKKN
Outline: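 Luciferase reporter in HepG2C8 cells, which are HepG2 stably transfected with an Nrf2 luciferase reporter and grown in MEM. Screened at 10 μM, with dose-response over 2.5−40 μM. Activity expressed as fold of control. tBHQ positive control.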

[17] = system: Influenza A virus; assay: Antiviral activity against Influenza A virus A/WSN/33(H1N1) infected in MDCK cells at 100 uM preincubated with virus for 15 mins followed by cells addition measured at 36 hrs post infection; assay type: functional, A/WSN/1933(H1N1)
Outline: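 MDCK canine kidney cells grown in DMEM and infected with influenza A/WSN/33 (H1N1). Compounds screened at 100 μM. Oseltamivir phosphate served as the positive control.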

[18] = target: T5, Nuclear factor erythroid 2-related factor 2 (Homo sapiens); assay: Activation of NRF2 transcription in human HepG2C8 cells at 100 uM after 6 hrs by luciferase reporter gene assay relative to control; assay type: cell-based
[19] = target: T1, Tyrosine-protein phosphatase non-receptor type 1 (Homo sapiens); settings: 5 uM

## COc1c(-c2ccc(O)c(CC=C(C)C)c2)oc2cc(O)cc(O)c2c1=O
[1]
  inhibition at 10 µM: > 50%
[2]
  pIC50: 4.92
[3]
  inhibition: 85%

## COc1ccc2c(c1)OC1C2COC2=CC(=O)CCC21O (stereo not given)
[4]
  inhibition: > 30%
[3]
  inhibition: inactive
[5]
  inhibition: Dose-dependent effect
[6]
  pIC50: 4.77

## O=c1c(O)c(-c2ccc(O)cc2)oc2cc(O)cc(O)c12 [KAEMPFEROL]
[7]
  pIC50: 6.00
[8]
  inhibition: > 95%

## COc1cc2occ(-c3ccc(O)cc3O)c(=O)c2c(O)c1CC=C(C)C
[9]
  pIC50: 5.00
[10]
  inhibition: 83%

## COc1c(CC=C(C)C)c(O)cc2c1C[C@H](c1ccc(O)c(CC=C(C)C)c1O)CO2 [LICORICIDIN]
[11]
  pIC50: 6.52
[12]
  pIC50: 5.15
[13]
  pIC50: 5.16
[9]
  pIC50: 4.81
[10]
  inhibition: 82%
[14]
  Activity: Toxic
[15]
  pIC50: 5.28
[3]
  inhibition: > 95%

## COc1c2c(cc(O)c1CC=C(C)C)OCC(c1ccc(O)cc1O)=C2
[16]
  fold change (FC): 4.7
[1]
  inhibition at 10 µM: > 50%
[2]
  pIC50: 5.09
[17]
  Activity: >30%
[8]
  inhibition: inactive

## CC(C)(C)c1cc(O)ccc1O
[18]
  fold change (FC): 4.34
[16]
  fold change (FC): 1.51

## C[C@H]1[C@H](C)CC[C@]2(C(=O)O)CC[C@]3(C)C(=CC[C@@H]4[C@@]5(C)CC[C@H](O)C(C)(C)[C@@H]5CC[C@]43C)[C@H]12
[19]
  inhibition: 45%

## CC1(C)C=Cc2c(ccc3c2OC[C@@H](c2ccc(O)cc2O)C3)O1 [GLABRIDIN]
[4]
  inhibition: > 30%
[5]
  inhibition: Dose-dependent effect
[6]
  pIC50: 4.67

## CC(C)C[C@@H](C=O)NC(=O)[C@H](CC(C)C)NC(=O)[C@H](CC(C)C)NC(=O)OCc1ccccc1 [MG-132] (Cbz-Leu-Leu-Leu-aldehyde)
[4]
  inhibition: 23%
[5]
  inhibition: Dose-dependent effect
[6]
  pIC50: 4.53

## COc1c(CC=C(C)C)c(O)cc2c1C[C@H](c1ccc(O)cc1O)CO2 [GLYASPERIN C]
[7]
  pIC50: 6.75
[8]
  inhibition: > 95%

From ChEMBL document CHEMBL3808312, “Bioactive Constituents of Glycyrrhiza uralensis (Licorice): Discovery of the Effective Components of a Traditional Herbal Medicine” (J Nat Prod, 2016)
